{"source": "ChEMBL document CHEMBL4000163", "about": "“Pyrazole derived ultra-short antimicrobial peptidomimetics with potent anti-biofilm activity” (Eur J Med Chem, 2017)", "key": {"[1]": {"test_system": "Staphylococcus epidermidis", "test": "Antimicrobial activity against Staphylococcus epidermidis KCTC 1917 incubated for 18 to 20 hrs by broth microdilution assay", "format": "functional", "settings": "read-out: MIC100", "outline": "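Broth microdilution in 1% peptone. Inoculum was 2 × 10⁶ CFU/mL mixed 1:1 with serial 2-fold peptide dilutions and incubated 18–20 h at 37 °C. Growth was read as absorbance at 600 nm; MIC is the lowest peptide concentration giving 100% growth inhibition.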"}, "Pseudomonas aeruginosa [2]": {"test_system": "Pseudomonas aeruginosa", "test": "Potency index, ratio of LL-37 MIC100 to compound MIC100 for Pseudomonas aeruginosa KCTC 1637", "format": "functional"}, "[3]": {"test": "Therapeutic index, ratio of MHC for sheep RBC to MIC for Staphylococcus epidermidis KCTC 1917"}, "[4]": {"test": "Therapeutic index, ratio of MHC for sheep RBC to MIC for Staphylococcus aureus KCTC 1621"}, "RAW264.7 [5]": {"test_system": "RAW264.7", "test": "Cytotoxicity against mouse RAW264.7 cells up to 32 ug/mL after 2 days by MTT assay", "format": "cell-based", "settings": "raw264.7, 48 h", "outline": "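Cells in DMEM with 10% FBS seeded at 2×10^4 cells/well and incubated 24 h at 37 °C, 5% CO₂. Serial 2-fold peptide dilutions were added for 2 days, then MTT for 4 h. Formazan was dissolved in 20% SDS/0.01 M HCl and read at 570 nm. Survival is expressed as a percentage of untreated cells.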"}, "Staphylococcus aureus [6]": {"test_system": "Staphylococcus aureus", "test": "Antibacterial activity against methicillin resistant Staphylococcus aureus CCARM 3090 after 18 to 20 hrs by broth microdilution assay", "format": "functional", "settings": "read-out: MIC100", "outline": "(§1)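 Broth microdilution in 1% peptone: bacteria at 2 × 10⁶ CFU/mL mixed 1:1 with serial 2-fold peptide dilutions, 18-20 h at 37 °C; growth read as absorbance at 600 nm. MIC taken as lowest concentration giving 100% growth inhibition.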"}, "Pseudomonas aeruginosa [7]": {"test_system": "Pseudomonas aeruginosa", "test": "Antibacterial activity against multidrug-resistant Pseudomonas aeruginosa CCARM 2109 after 18 to 20 hrs by broth microdilution assay", "format": "functional", "settings": "read-out: MIC100", "outline": "as §1"}, "Pseudomonas aeruginosa [8]": {"test_system": "Pseudomonas aeruginosa", "test": "Antibacterial activity against multidrug-resistant Pseudomonas aeruginosa CCARM 2095 after 18 to 20 hrs by broth microdilution assay", "format": "functional", "settings": "read-out: MIC100", "outline": "as §1"}, "Staphylococcus aureus [9]": {"test_system": "Staphylococcus aureus", "test": "Antimicrobial activity against Staphylococcus aureus KCTC 1621 in presence of CaCl2", "format": "functional", "outline": "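MIC by microdilution with 2 × 10⁶ CFU/ml S. aureus KCTC 1621 in LB medium supplemented with physiological salt: 150 mM NaCl, 1 mM MgCl₂ or 2.5 mM CaCl₂; growth inhibition endpoint as in the standard MIC assay.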"}, "Escherichia coli [10]": {"test_system": "Escherichia coli", "test": "Induction of outer membrane permeabilization in Escherichia coli KCTC 1682 assessed as NPN uptake by spectrofluorophotometric analysis", "format": "functional", "outline": "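E. coli KCTC 1682 at OD600 0.05 in 5 mM HEPES pH 7.2 with 5 mM KCN; NPN 10 µM final, background fluorescence recorded (ex 350, em 420 nm). Peptide aliquots at various concentrations added and fluorescence followed over time until no further rise.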"}, "Staphylococcus aureus [11]": {"test_system": "Staphylococcus aureus", "test": "Antimicrobial activity against Staphylococcus aureus KCTC 1621 assessed as cell membrane damage at 2 times MIC after 1 hr by transmission electron microscopy", "format": "functional", "outline": "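Bacteria at 2×10^7 CFU/mL in LB, washed three times in PBS. Peptide in PBS was added to a final 2 × MIC and incubated 1 h at 37 °C. Pelleted cells were resuspended in PBS, applied to glow-discharged carbon-film grids, negatively stained with 1% uranyl acetate for 1 min, and imaged by TEM at 120 kV.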"}, "RAW264.7 [12]": {"test_system": "RAW264.7", "test": "Antiinflammatory activity in mouse RAW264.7 cells assessed as inhibition of LPS-induced nitric oxide production after 24 hrs by Griess method", "format": "functional, cell-based", "outline": "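RAW264.7 macrophages (5×10^5 cells/mL) stimulated with LPS (20 ng/mL), with or without peptide, for 24 h. Supernatants were mixed 1:1 with Griess reagent (1% sulfanilamide, 0.1% naphthylethylenediamine, 2% phosphoric acid) for 10 min at room temperature, read at 540 nm, and quantified against an NaNO₂ standard curve. Mean ± SEM of technical triplicates, ANOVA with Bonferroni post-test.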"}, "RAW264.7 [13]": {"test_system": "RAW264.7", "test": "Antiinflammatory activity in mouse RAW264.7 cells assessed as inhibition of LPS-induced TNFalpha mRNA expression at 16 ug/mL after 3 hrs by RT-PCR method", "format": "functional, cell-based", "outline": "(§2)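 RAW264.7 cells plated at 5×10^5 cells/well and cultured overnight. They were stimulated with 20 ng/mL LPS, with or without peptide, in DMEM with 10% bovine serum, for 3 h (TNF-α) or 6 h (iNOS). Total RNA was reverse-transcribed with oligo(dT)15 primers and amplified for 30 cycles (annealing 55 °C). mRNA was analysed by PCR.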"}, "RAW264.7 [14]": {"test_system": "RAW264.7", "test": "Antiinflammatory activity in mouse RAW264.7 cells assessed as inhibition of LPS-induced iNOS mRNA expression at 16 ug/mL after 6 hrs by RT-PCR method", "format": "functional, cell-based", "outline": "as §2"}, "Staphylococcus aureus [15]": {"test_system": "Staphylococcus aureus", "test": "Potency index, ratio of LL-37 MIC100 to compound MIC100 for Staphylococcus aureus KCTC 1621", "format": "functional"}, "Staphylococcus aureus [16]": {"test_system": "Staphylococcus aureus", "test": "Potency index, ratio of melittin MIC100 to compound MIC100 for Staphylococcus aureus KCTC 1621", "format": "functional"}, "Staphylococcus aureus [17]": {"test_system": "Staphylococcus aureus", "test": "Potency index, ratio of melittin MIC100 to compound MIC100 for methicillin resistant Staphylococcus aureus CCARM 3095", "format": "functional"}, "Escherichia coli [18]": {"test_system": "Escherichia coli", "test": "Antimicrobial activity against Escherichia coli KCTC 1682 using 4 hrs trypsin incubated compound measured after overnight incubation by radial diffusion assay", "format": "functional", "outline": "(§3)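 Radial diffusion: mid-log cells (2×10^6 CFU/ml in LB) in 0.7% agarose. Peptide stock (10 mg/mL) added to trypsin in PBS (0.2 µg/mL), 4 h at 37 °C, stopped by liquid-nitrogen freezing; 10 µL on paper discs on the plates, overnight at 37 °C. Clearance-zone diameters measured.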"}, "Staphylococcus aureus [19]": {"test_system": "Staphylococcus aureus", "test": "Antimicrobial activity against Staphylococcus aureus KCTC 1621 using 4 hrs trypsin incubated compound measured after overnight incubation by radial diffusion assay", "format": "functional", "outline": "as §3"}, "RAW264.7 [20]": {"test_system": "RAW264.7", "test": "Antiinflammatory activity in mouse RAW264.7 cells assessed as inhibition of LPS-induced TNF-alpha production preincubated with cells followed by LPS addition measured after 6 hrs by ELISA", "format": "functional, cell-based", "outline": "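RAW264.7 cells seeded at 5 × 10⁴ cells/well, left overnight, then given peptide at 37 °C. Unbound peptide was washed off with PBS (five washes) before LPS (20 ng/mL) was added for 6 h at 37 °C. TNF-α in the samples was measured by mouse ELISA. Mean ± SEM of technical triplicates, one-way ANOVA with Bonferroni post-test.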"}}, "note": "Activity calls are given as the source filed them. No cut-off for these calls is given here.", "data": [{"smiles": "N=C(N)NCCC[C@H](NC(=O)c1nn(CCc2cccc3ccccc23)cc1NC(=O)[C@H](CCCNC(=N)N)NC(=O)c1nn(CCc2cccc3ccccc23)cc1N)C(N)=O", "values": [{"measurement": "MIC", "setting": "[1]", "result": 32, "unit": "µg/mL"}, {"measurement": "Ratio", "setting": "Pseudomonas aeruginosa [2]", "result": 8}, {"measurement": "TI", "setting": "[3]", "result": 53.9}, {"measurement": "TI", "setting": "[4]", "result": 53.9}, {"measurement": "Activity", "setting": "RAW264.7 [5]", "result": "Non-Toxic"}, {"measurement": "MIC", "setting": "Staphylococcus aureus [6]", "result": 8, "unit": "µg/mL"}, {"measurement": "MIC", "setting": "Pseudomonas aeruginosa [7]", "result": 8, "unit": "µg/mL"}, {"measurement": "MIC", "setting": "Pseudomonas aeruginosa [8]", "result": 8, "unit": "µg/mL"}, {"measurement": "MIC", "setting": "Staphylococcus aureus [9]", "result": 8, "unit": "µg/mL"}, {"measurement": "Activity", "setting": "Escherichia coli [10]", "result": "Dose-dependent effect"}, {"measurement": "Activity", "setting": "Staphylococcus aureus [11]", "result": "Active"}, {"measurement": "inhibition", "setting": "RAW264.7 [12]", "result": "Dose-dependent effect"}, {"measurement": "inhibition", "setting": "RAW264.7 [13]", "result": "Active"}, {"measurement": "inhibition", "setting": "RAW264.7 [14]", "result": "Active"}, {"measurement": "Ratio", "setting": "Staphylococcus aureus [15]", "result": 8}, {"measurement": "Ratio", "setting": "Staphylococcus aureus [16]", "result": 4}, {"measurement": "Ratio", "setting": "Staphylococcus aureus [17]", "result": "2 - 4"}, {"measurement": "Activity", "setting": "Escherichia coli [18]", "result": "Active"}, {"measurement": "Activity", "setting": "Staphylococcus aureus [19]", "result": "Active"}, {"measurement": "inhibition", "setting": "RAW264.7 [20]", "result": "Dose-dependent effect"}]}]}
